DAGLB inhibitor = diacylglycerol lipase beta (human) inhibition; HEK293T DAGLB membrane lysate, EnzChek fluorogenic substrate; inhibition, % at 5.17 µM; 340,000 compounds, 0.059% hits; AID 504411; in the data active = inhibition above about 34%;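 note: 0% = enzyme with vehicle and 100% = wells lacking enzyme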
Target sequence (Q8NCG7 whole entry, looked up): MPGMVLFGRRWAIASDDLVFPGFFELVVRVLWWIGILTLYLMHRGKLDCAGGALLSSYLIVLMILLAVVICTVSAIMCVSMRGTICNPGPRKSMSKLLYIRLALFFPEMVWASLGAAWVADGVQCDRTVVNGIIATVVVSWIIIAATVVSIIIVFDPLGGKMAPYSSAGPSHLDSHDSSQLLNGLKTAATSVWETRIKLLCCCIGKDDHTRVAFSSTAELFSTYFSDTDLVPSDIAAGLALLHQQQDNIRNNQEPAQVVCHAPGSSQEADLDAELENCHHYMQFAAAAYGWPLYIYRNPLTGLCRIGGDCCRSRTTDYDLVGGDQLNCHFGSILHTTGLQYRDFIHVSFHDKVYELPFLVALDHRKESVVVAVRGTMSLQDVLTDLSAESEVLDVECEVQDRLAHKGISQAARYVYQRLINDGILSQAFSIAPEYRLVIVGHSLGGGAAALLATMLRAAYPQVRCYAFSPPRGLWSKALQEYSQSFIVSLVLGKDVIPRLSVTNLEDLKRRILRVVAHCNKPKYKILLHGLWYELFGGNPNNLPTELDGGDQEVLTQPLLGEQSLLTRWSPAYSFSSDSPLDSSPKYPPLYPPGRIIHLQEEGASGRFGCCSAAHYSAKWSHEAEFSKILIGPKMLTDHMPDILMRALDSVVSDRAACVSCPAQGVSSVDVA
MT1-MMP act inh = blocks activation of human MT1-MMP. P50281. GFP/RFP ratio change, % at 20 µM. HT1080 RFP-PRO-GFP cells, GFP/RFP ratio fluorescence, overnight; percent of plate control window, DMSO zero. 360,000 compounds, 0.061% hits;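 active = GFP/RFP ratio change of at least 30% with cell ATP level not reduced by more than half and red fluorescence within 50% of control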
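Assay system: HT1080 cells carrying an RFP-PRO-GFP reporter | Dosing: Single dose of 20 µM compound, 1% DMSO final | Incubation: Cells overnight before dosing, compound overnight, 37 °C, 5% CO2 | Evaluation: GFP/RFP fluorescence ratio | Control set: DMSO and RFP-L50D-GFP cell wells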
Tn6 DDE FP = inhibitors of Tn6 peptide binding to human fibrin DD(E); Fibrin DD(E) TRITC-Tn6 fluorescence polarization displacement; P02675; inhibition, % at 8.3 µM; 370,000 compounds, 0.21% hits;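 active = inhibition above a per-campaign cutoff: mean of compounds within control limits plus 3 SD, cut at about 15% in these data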;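 note: 0% = median of all compound wells on the plate and 100% = blocking peptide control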
DDE Tn7 FP inh = inhibitors of Tn7 peptide binding to human fibrin DD(E); 370,000 compounds, 0.13% hits; inhibition, % at 8.3 µM; FP displacement of FITC-Tn7 peptide from fibrin DD(E); 0% = median of compound wells per plate; P02675;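 active = inhibition above the mean of compounds falling within the control limits plus 3 SD of them, cut at about 14% in these data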;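 note: 0% = plate median of compound wells and 100% = 10 µM Aha-Tn7 peptide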
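Test system: human clot-derived fibrin DD(E) complex / Quantity: 2 µM final DD(E) protein / Incubation: 10 min plus 3 h, room temperature / Measured by: fluorescence polarization / Benchmarks: high control of 10 µM Aha-Tn7 peptide / Replicates: singlicate testing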
H9c2 protect = protects H9c2 cardiomyocytes from peroxide injury; H2O2 injury protection, ATPLite, 2 h; protection from H2O2 cell death, % at 20 µM; 360,000 compounds, 0.63% hits;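 active = compounds giving at least 50% protection of heart cells from peroxide-induced death in the single-dose screen, raw or plate-pattern-corrected value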;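 note: 0% = DMSO wells with peroxide and 100% = DMSO wells without peroxide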
TAG inh = triacylglycerol accumulation inhibition; AID 651582; 230,000 compounds, 0.66% hits; inhibition, % at 12.5 µM; H9c2 cells, Nile Red lipid (TAG) fluorescence; cells loaded with 200 µM oleic acid;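 active = pattern-corrected inhibition of lipid staining of at least 50% with the nuclear-stain viability signal not falling by more than 50%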;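 note: 0% = DMSO wells and 100% = triacsin C control wells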
* marks the source's active call; other numbers are inactive results; x = no result shown; ! = a repeat was not active. Sampled rows, rich in hits. Any-hit rate of the full collection: about 1.4%.

SMILES	DAGLB inhibitor	MT1-MMP act inh	Tn6 DDE FP	DDE Tn7 FP inh	H9c2 protect	TAG inh
Cc1cc(=O)[nH]c(N2CCOCC2)n1	x	0.2	1.0	8.7	-4.3	x
O=C(c1ccccc1)c1ccc2nc(N3CCN(C(=O)c4ccco4)CC3)c3nncn3c2c1	1.4	-4.2	-4.5	-3.5	83.6*	19.2
CC12CCC(C(=O)NCc3ccccc3)(OC1=O)C2(C)C (centres undefined)	0.7	-3.5	-4.7	5.4	-2.1	6.1
COc1cccc(CN2CCN(C(=O)c3cc(-c4cccnc4)nc4ccc(C)cc34)CC2)c1	-0.8	-5.2	2.8	7.6	49.8*	6.3
Oc1cc(-c2ccncc2)cc2cccnc12	2.4	-12.3	2.4	-5.2	-1.4	81.9
CCOC(=O)c1ccccc1OCc1cc(/C=N/NC(=O)c2cccnc2)ccc1OC	-2.3	-0.3	-6.3	5.2	54.8*	-12.2
COc1c(C)cc(Br)cc1C(=O)Nc1cccc(-c2nc3ncccc3o2)c1	-14.4	5.8	-0.4	-6.8	115.0*	10.5
CN1/C(=C\C=C(C#N)C#N)C(C)(C)c2ccccc21	-1.4	-88.2	4.9	3.0	1.8	-354.1
C#CCNC(=O)C[C@H]1C[C@@]2(C(=O)OC)C(=C[C@H](C3CCCC3)O[C@@H]2C)N(CCCCCCCC)C1=O	x	x	-4.1	-8.0	x	x
CCCCCCNC(=O)C1CSCCS(=O)(=O)N1Cc1ccc(C)cc1 (centres undefined)	x	x	-4.3	-4.5	x	x
COc1ccc(CC(=O)N(Cc2ccccc2)c2ccccc2)cc1S(=O)(=O)N1CCOCC1	1.9	-2.2	0.2	4.2	69.0*	-2.5
CC(C)(C)c1ccc(Cn2c(=N)n(CC(O)c3ccco3)c3ccccc32)cc1 (centres undefined)	0.8	-27.5	x	x	-27.1	107.1*
Cc1cc(N2CCOCC2)c2c(N)c(Br)cc(C)c2n1	-0.4	-18.0	6.3	-4.6	51.6*	-5.1
Cc1ccc(C(=O)C2CCN(CC(=O)NCc3cccs3)CC2)cc1	x	x	-6.6	-0.8	x	x
Cc1ccc(C)c(S(=O)(=O)Nc2ccc(O)cc2)c1	-0.7	7.3	0.3	-1.7	-2.8	5.9
COC(=O)c1cccc(Nc2nc(-c3ccncc3)nc3ccccc23)c1	-0.9	-1.2	-5.2	-2.2	40.2	x
Oc1c(Cl)cc(Cl)cc1/C=N/c1nccs1	5.9	-10.9	2.1	-0.8	61.2*	x
CCOc1cccc(/C=N/NC(=S)Nc2cc(S(=O)(=O)N3CCOCC3)ccc2N2CCOCC2)c1O	12.7	-13.5	2.5	4.0	54.5*	7.8
O=C(CNC(=O)c1ccccc1O)N/N=C/c1cc(Br)ccc1OC(=O)/C=C/c1ccco1	x	x	1.7	-2.7	x	x
CCOC(=O)C1=NOC(C(C)=O)(C(=O)NC2CCCC2)C1 (centres undefined)	x	x	7.3	4.5	x	x
O=C(/C=C/c1ccccc1)NC(=S)NNC(=O)c1cnccn1	-0.3	15.3	3.1	-0.7	57.1*	3.2
Cc1c(O)c(CN2CCCCC2)cc2c1oc(=O)c1ccccc12	-4.7	-3.0	-1.8	-2.8	51.6*	x
Oc1cc(-c2ccc(N3CCCCC3)nc2)cc2cccnc12	10.6	16.7	x	x	25.0	104.0*
COC(=O)[C@]12CCCCC=C1N(Cc1ccc(OC)cc1)C(=O)[C@@H]2CC(=O)N1CCC(c2ccccc2)CC1	x	x	1.5	-7.7	x	x
COc1ccc(C(=O)COC(=O)Cc2n[nH]c(=O)c3ccccc23)c(OC)c1	-0.1	-0.2	-13.7	4.6	62.4*	-29.5
SMILES	DAGLB inhibitor	MT1-MMP act inh	Tn6 DDE FP	DDE Tn7 FP inh	H9c2 protect	TAG inh
COc1cc(C(=O)NC2CCN(C)CC2)ccc1Nc1ncc2c(n1)N(Cc1ccccc1)CCC(=O)N2C	0.1	29.5	2.3	8.2	3.1	87.4*
CCCCC1OC(CCc2ccccc2)CC2=C1C(=O)OC(C)(C)O2 (centres undefined)	x	x	-5.5	1.4	x	x
COc1cc(C(=O)N/N=C(\C)c2ccccn2)cc(OC)c1OC	-3.9	3.4	1.9	3.3	58.5*	-11.6
CCCn1nc([N+](=O)[O-])c(C(C#N)c2nc3ccccc3o2)c(Cl)c1=O (centres undefined)	69.9*	21.3	-4.6	3.2	-11.9	x
CCOC(=O)c1c2ccc(OCC(=O)NN)cc2n2ccccc12	-3.3	-6.4	-4.2	-7.2	10.9	-2.1
CCOC(=O)CNS(=O)(=O)c1cc(-c2n[nH]c(=O)c3ccccc23)ccc1C	2.0	1.4	-2.3	-3.3	60.6*	-4.7
CCCN(C(=O)c1cn(CCC)c2ccccc12)c1ccc(Oc2cccnc2)cc1	x	x	-20.9	0.3	x	x
CCN(CC)C(=O)CC[C@@H]1CC[C@]2(CCCN(C(=O)C(C)(C)C)C2)O1	x	x	3.8	-6.0	x	x
COc1cc(CNCCCN2CCOCC2)ccc1OCC(=O)Nc1cccc(C(F)(F)F)c1	1.2	8.7	2.1	-0.1	-15.3	x
Cc1ccc(C(=O)O)cc1N=Cc1cc(Br)cc(Br)c1O	8.2	2.2	x	x	76.7*	8.7
COc1ccccc1-n1c(N)c(C(=O)NCC2CCCO2)c2nc3ccccc3nc21 (centres undefined)	1.3	4.4	-9.0	-2.7	13.4	0.5
O=S(=O)(/N=C(/Sc1ccccc1)c1ccccc1)c1ccccc1	0.0	-2.6	6.9	0.3	51.9*	5.3
Clc1cc(Cl)cc(CNC2CCC23CCC(c2ccccc2)CC3)c1 (centres undefined)	x	x	4.3	-2.3	x	x
CC(C)C(=O)OCCCN1C(=O)CCC12CCC(c1ccccc1)CC2 (centres undefined)	x	x	1.0	7.7	x	x
O=C(O)c1nn(CCOc2ccccc2F)c(=O)c2ccccc12	-1.6	1.0	-3.5	-6.2	53.7*	x
COc1ccc(-c2cc(-c3nnc(COC(=O)c4ccncc4)o3)c3ccccc3n2)cc1OC	-2.4	3.8	1.5	2.4	78.9*	9.2
N#CC1=C(N)Oc2c(O)cc3ccccc3c2C1c1ccsc1 (centres undefined)	0.8	-2.1	-0.6	-6.9	58.5*	4.9
O=C(CC1C[C@H](C(=O)N2CCOCC2)[C@@]2(CCC3CCCC3)c3[nH]c4ccccc4c3CCN2C1=O)NCCN1CCOCC1 (some centres undefined)	4.0	0.8	-0.1	3.6	-11.5	7.7
CC(=O)Nc1ccc(N/C(=N\S(=O)(=O)c2ccccc2)c2ccccc2)cc1	1.7	-3.7	-5.9	-4.3	12.2	x
O=c1cc(-c2ccncc2)oc2ccccc12	-2.1	-12.7	2.3	3.3	53.1*	-2.6
CCOc1ccccc1NC(=O)C(=O)N/N=C/c1cc(Br)ccc1O	7.3	-52.2	-3.9	-0.5	57.2*	-3.9
